Data published in ChEMBL document CHEMBL1121448, “Adrenergic receptor agonists. Benzofuranylethanolamines” (1980).

Key:
[1] = target: Beta-2 adrenergic receptor (Homo sapiens) (UniProt P07550); assay: Tested for agonistic effect on peripheral vascular resistance (PR) against beta 2 adrenergic receptor in cat; format: functional; details: Felis catus; target entry is the homologue from another species
Procedure, shortened: (§1)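 Reserpinized, bilaterally vagotomized cats, pentobarbital-anesthetized (30 mg/kg ip, then 0.1 (mg/min)/kg infusion), artificially ventilated. Heart rate was recorded by cardiotachograph from carotid pressure. Hind-leg vascular resistance was read as perfusion pressure under constant-flow autoperfusion. Test compound was infused iv into the femoral vein for 10 min at 1.0 mL/min, in five stepwise raised concentrations.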

[2] = target: Beta-1 adrenergic receptor (Homo sapiens) (UniProt P08588); assay: Tested for agonistic effect on heart rate against beta-1 adrenergic receptor in cat; format: functional, tissue-based; details: Felis catus, target entry is the homologue from another species; procedure, shortened: as §1
[3] = species on record: Felis catus; assay: Intrinsic activity as percentage of heart rate (HR max) in cat was determined; format: functional; procedure, shortened: as §1
[4] = target: Beta-1 adrenergic receptor (Homo sapiens) (UniProt P08588); assay: Tested for antagonistic effect on heart rate against beta-1 adrenergic receptor in cat; format: functional, tissue-based; details: Felis catus, target entry is the homologue from another species; procedure, shortened: as §1
[5] = target: Beta-2 adrenergic receptor (Homo sapiens) (UniProt P07550); assay: Tested for agonistic effect on peripheral vascular resistance (PR) against beta-2 adrenergic receptor in cat; format: functional; details: Felis catus; target entry is the homologue from another species; procedure, shortened: as §1

Beta-1 adrenergic receptor (Homo sapiens), sequence (P08588 whole entry, looked up): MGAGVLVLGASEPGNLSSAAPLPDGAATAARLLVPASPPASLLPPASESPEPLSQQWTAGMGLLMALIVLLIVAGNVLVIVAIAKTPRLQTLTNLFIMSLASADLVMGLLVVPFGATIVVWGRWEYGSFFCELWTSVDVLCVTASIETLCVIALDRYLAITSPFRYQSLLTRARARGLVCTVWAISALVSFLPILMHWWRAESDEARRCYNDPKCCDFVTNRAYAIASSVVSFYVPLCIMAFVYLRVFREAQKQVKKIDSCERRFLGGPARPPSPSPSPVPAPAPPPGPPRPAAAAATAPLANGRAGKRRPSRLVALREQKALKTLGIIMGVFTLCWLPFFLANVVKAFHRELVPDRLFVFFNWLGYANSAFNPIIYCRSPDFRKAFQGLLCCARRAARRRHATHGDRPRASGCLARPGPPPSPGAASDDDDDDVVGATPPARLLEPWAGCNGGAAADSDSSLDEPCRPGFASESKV
Beta-2 adrenergic receptor (Homo sapiens), sequence (P07550 whole entry, looked up, the tested form may be a part): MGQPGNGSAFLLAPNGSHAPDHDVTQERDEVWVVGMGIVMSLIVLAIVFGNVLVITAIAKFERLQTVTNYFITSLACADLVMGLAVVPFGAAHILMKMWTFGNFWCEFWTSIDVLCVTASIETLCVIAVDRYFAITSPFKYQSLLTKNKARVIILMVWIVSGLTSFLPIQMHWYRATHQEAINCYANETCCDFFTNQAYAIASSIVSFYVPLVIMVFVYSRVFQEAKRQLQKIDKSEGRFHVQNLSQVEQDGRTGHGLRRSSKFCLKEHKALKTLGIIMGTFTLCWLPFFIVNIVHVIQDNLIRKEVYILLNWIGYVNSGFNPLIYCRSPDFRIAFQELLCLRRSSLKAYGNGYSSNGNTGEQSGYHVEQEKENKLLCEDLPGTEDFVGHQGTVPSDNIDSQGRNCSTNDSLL

KB [1] [µM/kg]	KB [5] [µM/kg]	Compound	KA [2] [µM/kg]	HR [3] [%]	KB [4] [µM/kg]
4.73	–	CC(C)NCC(O)c1cc2ccc(O)cc2o1 (stereo not given)	1.65	27	4.8
–	1.12	CC(C)NCC(O)c1cc2cc(O)ccc2o1 (stereo not given)	0.21	80	0.34
–	–	CC(C)NC[C@H](O)COc1ccc(O)cc1 [PRENALTEROL]	0.025	80	–
